CaV13 FRET inh: Disruptors of the CACNA1D IQ motif to Ca2+-dependent inactivation inhibitor domain association, primary screening, Förster resonance energy transfer in intact living …. AID 743397. inhibition, % at 12.3 µM. actives 0.098% (n = 340,000). HEK cells, CFP/YFP FRET ICDI-IQ, plate reader, 10 min; percent FRET-ratio fall versus neutral wells;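 active = mean replicate inhibition of at least 30% and at least 1% of replicates passing that level; inconclusive = only one of the two criteria is met; inactive = neither criterion is met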;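 also: 0% = median of the neutral control wells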
Keap1-Nrf2 PPI: Keap1-Nrf2 protein-protein interaction inhibitors, primary screen, biochemical, fluorescence polarization, single point. Kelch-like ECH-associated protein 1 (Homo sapiens), Q14145. Keap1 Kelch-Nrf2 peptide fluorescence polarization, 1536-well. inhibition, % at 9.4 µM. actives 0.15% (n = 340,000); in the data active = inhibition above about 12%; inconclusive = no clear call, values can overlap the other calls; inactive = below about 7.3%;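 also: human Keap1 Kelch domain with fluorescein labeled Nrf2 9mer peptide probe; 0% = neutral control wells and 100% = peptide positive control; higher means more block of Keap1 binding to Nrf2 peptide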
LANA DNA inh: inhibitors of KSHV C-LANA binding to DNA, primary screen, biochemical, fluorescence polarization, FAM-LBS DNA, MBP-C-LANA, single point; Kaposi's sarcoma herpesvirus LANA C-terminal domain (residues 932-1162) DNA binding; inhibition, % at 9 µM; actives 0.078% (n = 340,000); AID 504423, 2011;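 active = highest replicate inhibition at or above 60% at 9 µM, even if other replicates fall short; inactive = all replicates below 60% inhibition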;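 also: 0% = neutral control wells and 100% = 4 µM acridine orange control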
LANA-H2A inh: blockers of LANA interaction with H2A/H2B – biochemical, FP readout, HTS, primary screen; Protein LANA1 (Human herpesvirus 8 type P (isolate GK18)), Q9QR71; actives 0.6% (n = 320,000); AID 2629, 2010; cell-free LANA-H2A/H2B peptide, fluorescence polarization; inhibition, % (test concentration not listed); in the data active = inhibition mostly above about 10%, no sharp cut-off; inactive = mostly below about 6.7%
Target sequence (Q9QR71 whole entry, looked up): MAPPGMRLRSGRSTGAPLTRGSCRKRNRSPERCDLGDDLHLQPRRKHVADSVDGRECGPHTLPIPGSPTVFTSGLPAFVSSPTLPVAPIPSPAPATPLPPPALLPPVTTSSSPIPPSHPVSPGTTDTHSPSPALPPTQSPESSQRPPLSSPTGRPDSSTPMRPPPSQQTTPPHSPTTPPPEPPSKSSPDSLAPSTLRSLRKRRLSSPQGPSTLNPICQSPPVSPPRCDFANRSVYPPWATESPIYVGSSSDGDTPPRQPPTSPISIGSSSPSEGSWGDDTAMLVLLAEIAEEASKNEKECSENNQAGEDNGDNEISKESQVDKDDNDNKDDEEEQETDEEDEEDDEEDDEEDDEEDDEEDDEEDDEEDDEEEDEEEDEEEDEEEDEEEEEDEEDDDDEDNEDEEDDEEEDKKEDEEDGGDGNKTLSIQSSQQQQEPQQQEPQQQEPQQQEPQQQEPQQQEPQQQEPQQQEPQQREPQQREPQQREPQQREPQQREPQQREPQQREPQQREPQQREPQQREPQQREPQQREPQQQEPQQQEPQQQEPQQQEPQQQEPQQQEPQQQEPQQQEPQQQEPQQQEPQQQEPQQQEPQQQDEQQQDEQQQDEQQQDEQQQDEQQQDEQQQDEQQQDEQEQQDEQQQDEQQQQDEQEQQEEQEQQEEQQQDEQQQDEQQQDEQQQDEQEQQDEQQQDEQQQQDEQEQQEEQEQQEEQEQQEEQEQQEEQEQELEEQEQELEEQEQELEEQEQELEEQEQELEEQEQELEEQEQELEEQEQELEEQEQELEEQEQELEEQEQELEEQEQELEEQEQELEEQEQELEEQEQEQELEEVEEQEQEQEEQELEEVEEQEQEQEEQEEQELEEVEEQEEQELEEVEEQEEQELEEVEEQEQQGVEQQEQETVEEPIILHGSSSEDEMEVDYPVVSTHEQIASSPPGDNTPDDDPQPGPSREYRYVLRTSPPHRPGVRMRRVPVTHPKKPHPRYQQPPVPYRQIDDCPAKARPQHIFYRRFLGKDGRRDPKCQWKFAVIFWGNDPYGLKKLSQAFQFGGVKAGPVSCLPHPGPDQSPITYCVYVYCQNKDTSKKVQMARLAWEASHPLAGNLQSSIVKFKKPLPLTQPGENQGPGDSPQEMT
CAL PDZ FP-1: untagged CAL PDZ binding inhibitors, primary screen, biochemical, fluorescence polarization, HTS; AID 602252, 2012; purified CAL PDZ, TMR-peptide fluorescence polarization, 1 h; actives 0.92% (n = 300,000); Golgi-associated PDZ and coiled-coil motif-containing protein (Homo sapiens), Q9HD26; inhibition, % at 24.9 µM;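 active = mean inhibition of at least 30% with at least half of replicates also reaching 30%; inconclusive = no clear call, values can overlap the other calls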;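 also: 0% = DMSO neutral control and 100% = excess unlabeled competitor peptide PRC23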
CAL PDZ FP-2: CAL PDZ peptide-binding inhibitors, primary screen, biochemical, fluorescence polarization, Cer-tagged CAL PDZ, HTS; Golgi-associated PDZ and coiled-coil motif-containing protein (Homo sapiens), Q9HD26; purified CAL PDZ, TMR-peptide fluorescence polarization, 1 h; inhibition, % at 20 µM; actives 0.02% (n = 330,000);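 active = highest replicate inhibition of at least 40%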;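 also: plate controls were DMSO neutral control wells for no effect and unlabeled competitor peptide control wells for full effect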
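material = purified tagged CAL PDZ domain construct (CerCALP) | compound dosing = 20 µM, one dose | times = 1 h at RT | measured by = fluorescence polarization from S- and P-plane intensities, G-factor corrected | read-out = inhibition from polarization loss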
The depositor's hits bear a star; ? = inconclusive; . = not tested or not shown; + = active, no number. A selection: hits, their analogues and other compounds. The true share with any hit is near 1.5%.

SMILES | CaV13 FRET inh | Keap1-Nrf2 PPI | LANA DNA inh | LANA-H2A inh | CAL PDZ FP-1 | CAL PDZ FP-2
CCn1ncc(Br)c1C(=O)Nc1ccc2c(c1)OCCO2 | 0 | -1 | 1 | -1 | 0 | 0
CCOc1ccccc1N(C)S(=O)(=O)c1ccc2[nH]cc(C(=O)N(CCOC)CCOC)c(=O)c2c1 | -2 | -3 | 1 | 3 | . | 0
CN(CC(=O)Nc1ccc(OC(F)(F)F)cc1)C(=O)/C=C/c1cc2c(cc1[N+](=O)[O-])OCO2 | -5 | 1 | 0 | 0 | -6 | -1
N#Cc1ccc(CSc2nnc(-c3cccc(S(=O)(=O)N4CCCCC4)c3)o2)cc1 | . | 3 | 0 | 2 | 44* | -1
COc1ccc(NC(=O)c2ocnc2C)cc1OC | -8 | 1 | 1 | -1 | . | -1
CCN(CCn1cccn1)C(=O)c1cc(COc2ccccc2SC)on1 | -6 | 4 | 1 | 6 | -4 | -1
CN(Cc1nccn1C)C(=O)c1cc(COc2ccc3ncccc3c2)on1 | -4 | -2 | 0 | 5 | 42* | 25
Cc1ccc2cc(C(c3nnnn3Cc3ccccc3)N3CCc4ccccc43)c(=O)[nH]c2c1C (centres undefined) | -5 | -7 | 0 | 2 | 81* | 0
COc1ccc(NC(=O)Nc2c[nH]c(=O)[nH]c2=O)cc1 | -17 | -2 | -3 | -2 | 59* | -1
C[C@@H]1ON(C)[C@H]2C[C@H]3c4cc(-c5ccc(F)cc5)ccc4CCN3C[C@@H]12 | -4 | . | . | . | . | .
O=C(Cc1nc2ccccc2[nH]c1=O)c1ccccc1 | 58* | -1 | 2 | . | 1 | 1
O=C(COC(=O)CCCN1C(=O)c2ccccc2C1=O)Nc1ncc(Cl)cc1Cl | -5 | -7 | 0 | -1 | 40* | -1
C[C@H](CO)N1C[C@H](C)[C@@H](CN(C)C(=O)Nc2ccc(C(F)(F)F)cc2)Oc2ccc(NC(=O)Nc3ccccc3)cc2C1=O | -6 | -3 | 1 | 143* | -3 | -1
CC1(C(=O)NS(=O)(=O)c2cccs2)CCN1C(=O)CC1CCCCC1 (centres undefined) | -6 | . | . | . | . | .
C=CCn1c(SCCC)nc(O)cc1=O | -8 | -2 | 2 | 16* | 1 | 1
C[C@H](O)[C@@H]1C(=O)N2CCc3c([nH]c4cccc(-c5ccccc5)c34)[C@@H]2C[C@@H]1N(C)C(=O)c1ccco1 | -4 | . | . | . | . | .
CCC(C)[C@H]1CNC(=S)N1CCc1cccc2ccccc12 (some centres undefined) | -8 | -8 | 3 | -1 | 2 | -1
CCS(=O)(=O)Nc1cc(OC)c(OC)cc1Cc1nccc2cc(OC)c(OC)cc12 | -6 | 3 | 2 | 3 | 65* | -1
COc1ccc(C2CC(=O)CC(=O)C2n2cncn2)cc1 (centres undefined) | -4 | -3 | 0 | -5 | . | 0
Cc1ccc(CNc2nc(N)c([N+](=O)[O-])c(NCCO)n2)cc1 | -6 | -3 | 2 | -4 | 62* | 0
O=C(NNC(=O)c1cccc(C(F)(F)F)c1)c1ccc(-n2cnnn2)cc1 | -9 | 4 | 1 | 0 | 92* | 0
COc1ccc(OC)c(-n2c(Cn3c(-c4ccccn4)nc4ccccc43)n[nH]c2=S)c1 | -1 | 6 | -2 | 14* | -5 | -1
COC(=O)c1cc(C)ccc1OCc1ccc([N+](=O)[O-])cc1 | -6 | 4 | -3 | -2 | . | -1
COc1cc2c(c(OC)c1OC)CC(c1ccccc1)=C(c1ccccc1)CC2NC(=O)C(F)(F)F (centres undefined) | -3 | . | . | . | . | .
CNC(=O)c1cc2cc(OC)ccc2n1CCN(Cc1ccccc1)Cc1ccccc1 | . | -5 | 1 | 0 | 0 | 3
SMILES | CaV13 FRET inh | Keap1-Nrf2 PPI | LANA DNA inh | LANA-H2A inh | CAL PDZ FP-1 | CAL PDZ FP-2
COc1ccc(NC(=O)c2ccc(CNS(=O)(=O)c3cccc(OC)c3)cc2)cc1 | . | 2 | 1 | -4 | 38* | -1
CNC[C@H](Cc1cccc2ccccc12)NC[C@H](CCSC)NCC1CCC(C(C)(C)C)CC1 (some centres undefined) | . | . | . | 3 | . | .
Cc1ccc2c(CN3CCCc4ccccc43)cc(=O)oc2c1C | -5 | 0 | 1 | 4 | 49* | .
CCCNC(=O)c1ccccc1NS(=O)(=O)c1ccc2c(c1)OCCO2 | -5 | 3 | 1 | 0 | 69* | -2
O=S(=O)(NC1=NCCCCC1)c1ccc(Cl)cc1 | -2 | . | . | + | -2 | 0
O=C(CCc1nc(-c2ccc(Cl)cc2)no1)NCc1ccccc1CN1CCOCC1 | -6 | 1 | 2 | -4 | -4 | 0
CCOC(=O)CN(C(=O)CSc1nnc(-c2cccc(OC)c2)o1)c1ccc(F)cc1 | -5 | 1 | 1 | -1 | 32* | 13
O=C1CC(c2ccccc2)CC(O)=C1C=NCCN1CCNCC1 (centres undefined) | . | 1 | 2 | -2 | 0 | .
CC[C@]12c3[nH]c4cc(-c5ccco5)ccc4c3CCN1C(=O)[C@@H](CC(=O)NC/C=C(\C)CCC=C(C)C)C[C@@H]2C(=O)N1CCN(C(=O)c2ccco2)CC1 | . | -7 | 0 | . | -4 | 0
Cc1nc(C2CC(=O)OC23CCCCC3)cs1 (centres undefined) | . | -5 | 1 | -5.5* | -3 | -1
Cc1cccn2c(CNCCc3ccccn3)c(C(=O)N3CCOCC3)nc12 | -10 | 1 | 0 | 29* | -4 | 0
Cc1ccc2nc(-c3ccc(CN4CCC5(CC4)CNc4ccccc45)cc3)c(-c3ccccc3)nc2c1 | -12 | . | . | . | . | .
Cc1ccc(Cn2ccc(NC(=O)c3cc(-c4ccccc4)on3)n2)cc1 | -7 | -7 | 3 | -2 | -7 | -3
CC(C)CCc1noc(CN2CCN(CC(=O)NC(C)C)CC2)n1 | -2 | -5 | 1 | -2 | 5 | 0
O=S(=O)(c1cccc(-c2cn3ccccc3n2)c1)N1CCCCC1 | -7 | 1 | -1 | 18* | -3 | -3
Cc1ccc(N2CC(C(=O)N3CCN(Cc4ccc5c(c4)OCO5)CC3)CC2=O)cc1 (centres undefined) | -4 | -4 | 0 | 52* | -5 | -2
Cc1ccc(Cl)cc1-n1c(=O)cc(N2CCN(C(=O)c3ccco3)CC2)[nH]c1=O | -10 | -8 | -1 | 1 | 1 | -3
CC12CCC(C(=O)Nc3nc4ccc(Br)cc4s3)(OC1=O)C2(C)C (centres undefined) | 0 | 3 | 1 | 3 | -3 | -3
OCCC(N1CCOCC1)C(O)(c1ccccc1)c1ccccc1 (centres undefined) | -11 | . | . | . | . | .
